# Assay outcomes as filed in PubChem BioAssay.
# MT1-MMP act inh: MT1-MMP (human) activation inhibition. GFP/RFP ratio change, % at 20 µM. hit rate 0.061% among 360,000. HT1080 RFP-PRO-GFP cells, GFP/RFP ratio fluorescence, overnight; percent of plate control window, DMSO zero;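 active = GFP/RFP ratio change of at least 30% with cell ATP level not reduced by more than half and red fluorescence within 50% of control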
#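 Read-out: GFP/RFP fluorescence ratio; Test system: RFP-PRO-GFP reporter HT1080 cells; Compound dosing: single-point 20 µM compound, 1% DMSO; Times: overnight compound exposure at 37 °C.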
# TLR9-MyD88 block: TLR9-MyD88 interaction inhibition; Q9NR96+Q99836; CHO BLA complementation TLR9-MyD88, CCF4 FRET ratio; inhibition, % at 4.98 µM; hit rate 0.21% among 340,000;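 active = inhibition above the mean over all tested compounds plus 3 SD, cut at about 21% in these data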
# TLR4-MyD88 BLA: TLR4-MyD88 interaction inhibition in cells. hit rate 0.18% among 200,000. O00206+Q99836. inhibition, % at 8.4 µM. HeLa CL3-4 TLR4/MyD88 BLA complementation, FRET ratio; in the data active = inhibition above about 25%
# Target sequence (O00206 whole entry, looked up): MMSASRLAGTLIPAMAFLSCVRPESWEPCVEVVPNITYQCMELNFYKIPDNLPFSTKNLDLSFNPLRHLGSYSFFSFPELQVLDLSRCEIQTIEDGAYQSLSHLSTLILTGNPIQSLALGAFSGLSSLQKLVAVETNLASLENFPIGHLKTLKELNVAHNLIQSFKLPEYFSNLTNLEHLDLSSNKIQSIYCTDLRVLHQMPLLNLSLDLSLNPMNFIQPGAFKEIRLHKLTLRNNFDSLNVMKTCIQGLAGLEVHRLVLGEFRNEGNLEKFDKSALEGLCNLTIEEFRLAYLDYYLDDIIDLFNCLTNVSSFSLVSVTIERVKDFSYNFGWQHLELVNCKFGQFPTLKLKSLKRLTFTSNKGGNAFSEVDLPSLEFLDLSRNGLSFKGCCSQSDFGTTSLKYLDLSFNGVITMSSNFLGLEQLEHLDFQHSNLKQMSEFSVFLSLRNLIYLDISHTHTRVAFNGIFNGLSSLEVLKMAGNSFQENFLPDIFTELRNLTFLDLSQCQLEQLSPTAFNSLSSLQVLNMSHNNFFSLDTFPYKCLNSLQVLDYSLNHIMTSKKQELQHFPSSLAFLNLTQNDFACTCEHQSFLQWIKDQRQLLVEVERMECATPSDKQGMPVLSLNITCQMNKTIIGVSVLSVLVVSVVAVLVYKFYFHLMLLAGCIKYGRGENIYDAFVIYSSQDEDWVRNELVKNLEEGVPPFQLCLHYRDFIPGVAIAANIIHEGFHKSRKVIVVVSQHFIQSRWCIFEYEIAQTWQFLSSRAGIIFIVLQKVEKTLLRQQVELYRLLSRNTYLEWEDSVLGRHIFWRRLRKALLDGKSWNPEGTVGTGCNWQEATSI
# Target sequence (Q99836 whole entry, looked up): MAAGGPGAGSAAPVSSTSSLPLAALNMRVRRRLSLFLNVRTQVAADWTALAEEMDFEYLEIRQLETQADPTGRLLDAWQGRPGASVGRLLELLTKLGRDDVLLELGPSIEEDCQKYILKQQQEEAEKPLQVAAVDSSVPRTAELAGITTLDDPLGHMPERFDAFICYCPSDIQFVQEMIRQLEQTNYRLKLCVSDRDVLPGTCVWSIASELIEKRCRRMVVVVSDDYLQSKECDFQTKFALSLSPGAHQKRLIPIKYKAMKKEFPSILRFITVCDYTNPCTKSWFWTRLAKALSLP
# NOD2 RIPK2 PPI: inhibitors of human NOD2-RIPK2 interaction; inhibition, % at 4.98 µM; CHO BLA complementation NOD2-RIPK2, CCF4 ratio; hit rate 0.38% among 360,000; in the data active = inhibition above about 21%
# SKN-1 inh: inhibitors of C. elegans SKN-1; C. elegans VP596 Pgst-4::GFP/RFP ratio, acrylamide-induced, 24 h; inhibition, % at 21.8 µM; hit rate 0.49% among 360,000; AID 624304;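 active = interference check ratio from 0.5 to 1.5 plus GFP to RFP signal ratio inhibition reaching or exceeding a fixed threshold, cut at about 30% in these data, passing the limit was not always enough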
# NOD2 RIPK2 conf: confirmation of human NOD2-RIPK2 interaction inhibitors | shares compounds with NOD2 RIPK2 PPI | CHO cells, NOD2-RIPK2 BLA complementation, CCF4 FRET | inhibition, % at 4.98 µM | hit rate 70% among 1,200;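 active = mean inhibition across replicates above a set limit taken from the earlier primary screen, cut at about 21% in these data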
# BLA counter: counter-screen for NOD2-RIPK2 interaction inhibitors: BLA reporter | shares compounds with NOD2 RIPK2 PPI | CHO BLA reporter, CCF4 FRET ratio, counterscreen | inhibition, % at 4.98 µM | hit rate 57% among 1,200 | AID 624371;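 active = mean inhibition above the low-control mean inhibition plus three low-control SD, cut at about 11% in these data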
# Numbers stand for hits; - = inactive; . = no result given. This is a sample that favours compounds with a hit; in the whole collection about 0.99% have one here.
SMILES,MT1-MMP act inh,TLR9-MyD88 block,TLR4-MyD88 BLA,NOD2 RIPK2 PPI,SKN-1 inh,NOD2 RIPK2 conf,BLA counter
CCOc1ccc(NC(=O)Nc2ccc(Br)cn2)cc1,-,-,-,-,-,.,.
CSCCC(c1nc2ccccc2[nH]1)n1c(=O)c(-c2cc3ccccc3[nH]2)nc2ccccc21 (stereo not drawn),-,.,.,40,-,35,59
CCc1ccc(NC(=O)Cn2c(=O)c3cccn3c3ccccc32)cc1,-,-,.,22.2,-,-,-
O=C(NCc1cccnc1)/C(=C\c1ccc(-c2ccc(Cl)c(Cl)c2)o1)S(=O)(=O)c1ccccc1,-,-,-,41,-,42,-
Fc1cccc(Cl)c1CSc1ccc(-c2cccnc2)nn1,-,-,-,-,-,.,.
CN1CCn2cnc(C(=O)N[C@@H](Cc3ccccc3)C(=O)OC(C)(C)C)c2C1=O,-,-,.,-,-,.,.
Cc1onc(-c2ccccc2)c1C(=O)Nc1nnc(COc2ccc(Cl)cc2)s1,-,-,-,36,-,-,-
Cc1cc(C)c2c(=O)n(CC(=O)N3CCC(Cc4ccccc4)CC3)sc2n1,.,.,-,.,.,.,.
Brc1ccc(-c2cn3ccccc3n2)cc1,-,-,.,-,-,.,.
CS(=O)(=O)c1ccc(C(=O)OCC(=O)N2CCN(CCC3CCCCC3)CC2)cc1[N+](=O)[O-],-,.,.,55.0,-,57.6,-
O=C(O)c1ccccc1NS(=O)(=O)c1ccc(N/N=C/c2ccc(O)c(O)c2)c([N+](=O)[O-])c1,-,-,.,-,-,.,.
Cc1ccc(S(=O)(=O)N2C(=O)C(C)SC2=Nc2ccccc2)cc1 (stereo not drawn),-,-,-,41,-,-,-
CC(C)c1nnc(NC(=O)c2nc(S(=O)(=O)Cc3ccc(F)cc3)ncc2Cl)s1,-,-,.,25,-,25,18
C[C@H](CO)N1C[C@H](C)[C@@H](CN(C)S(=O)(=O)c2ccccc2F)Oc2ncc(C#Cc3cccnc3)cc2C1=O,-,-,.,-,-,.,.
Cc1nnc(SC(C)C(=O)NC2CCCCC2)[nH]c1=O (stereo not drawn),-,-,.,-,-,.,.
CN(Cc1ccc(C(C)(C)C)cc1)C(=O)c1ccc2c(=O)n3c(nc2c1)CCC3,-,-,.,-,-,.,.
CCc1ccc(CN2CCC(n3nccc3NC(=O)c3ccccc3)CC2)o1,-,-,.,-,-,.,.
O=c1c2ccccc2sn1-c1ccccc1,-,54,-,77,-,50,-
O=[N+]([O-])c1cc(S(=O)(=O)N2CCCC2)ccc1O,-,-,-,-,-,.,.
CCN1C/C(=C/c2ccc(N3CCOCC3)cc2)C(=O)/C(=C/c2ccc(N3CCOCC3)cc2)C1,-,-,-,23,-,39,34
O=C(Nc1cccc([N+](=O)[O-])c1)c1ccc(-c2ccccc2)cc1,-,-,-,34,-,-,-
CN(C)c1ccc(C=c2c3ccccc3n3c2cc(-c2ccc(Cl)cc2)[n+]3C)cc1,-,-,.,25,-,23,23
CNC(=S)N(CCCN(C)C)Cc1cc2cc3c(cc2[nH]c1=O)OCCO3,-,-,.,-,-,.,.
COc1ccc(OC)c(/C=C/C(=O)OCC(=O)N2C(C)CCCC2C)c1 (stereo not drawn),-,-,.,21,-,-,-
COc1ccc(C(=O)/C=C2/C(=O)Nc3ccccc32)cc1,-,-,.,33,-,-,-
SMILES,MT1-MMP act inh,TLR9-MyD88 block,TLR4-MyD88 BLA,NOD2 RIPK2 PPI,SKN-1 inh,NOD2 RIPK2 conf,BLA counter
COc1ccc(NC(=O)CC23CC4CC(CC(Br)(C4)C2)C3)c(OC)c1,-,-,.,-,-,.,.
COc1ccc([N+](=O)[O-])c(S(=O)(=O)c2ccc(Cl)cc2)n1,-,-,.,21,-,48,-
CCOc1ccc(S(=O)(=O)Nc2ccc(C(=O)NCC(c3ccco3)N(C)C)cc2)cc1 (stereo not drawn),-,-,.,25,-,-,-
O=C(O)CCNS(=O)(=O)c1ccc2ccccc2c1,-,-,-,-,-,.,.
CN(Cc1ccccn1)C(=O)C1CCC(=O)N(Cc2cccc(C(F)(F)F)c2)C1 (stereo not drawn),-,-,.,-,-,.,.
COc1ccc(-c2nc(CS(=O)CC(=O)NC3CCCc4ccccc43)c(C)o2)cc1OC (stereo not drawn),-,-,-,27,-,-,-
O=C(NCc1ccccc1)c1nc(S(=O)(=O)Cc2ccccc2)ncc1Cl,-,-,.,53,-,54,14
O=C(Nc1nc2cc3c(cc2s1)OCO3)c1ccc(N2C(=O)CCC2=O)cc1,-,-,.,22,-,32,31
Cc1ccc(-c2csc3nc(C)n(-n4c(C)ccc4C)c(=O)c23)o1,-,-,-,49,-,-,-
CCOc1cc(/C=C\[N+](=O)[O-])ccc1OCC(=O)Nc1ccccc1C,-,-,-,88.8,-,96.9,13.2
COc1ccc(-c2cc(C#N)nc(Cl)n2)cc1,-,-,.,28,-,40,-
COc1ccc(CNC(=O)COc2cc(=O)n(C)c3ccccc23)cc1,-,-,-,25,-,-,-
CCCCCNC(=O)C(c1cc2ccccc2o1)n1c(=O)c(-c2cc3ccccc3[nH]2)nc2ccccc21 (stereo not drawn),-,.,.,48,-,43,66
O=C(CN1CCN(S(=O)(=O)c2ccc(Cl)cc2)CC1)c1ccc(O)c(O)c1,-,-,.,-,-,.,.
Cc1cc(N2CCOCC2)ccc1/C=C\[N+](=O)[O-],-,-,-,51,-,55,-
COc1ccc(S(=O)(=O)NCC2CCCN(C(=O)CCC(F)(F)F)C2)cc1 (stereo not drawn),.,-,.,-,-,.,.
CNC(=O)C[C@@H]1C(=O)N(CCc2ccccc2)CC1(C)C,-,-,.,-,-,.,.
CCN(CC(=O)Nc1ccc(NC(C)=O)cc1)C(=O)/C=C/c1ccc(C)o1,-,-,.,-,-,.,.
CCCC(=O)N(C1CC(C)C(C#N)(C#N)C1(C#N)C#N)N(C)C (stereo not drawn),-,-,.,57,-,92,14
CCCCCNC(=O)C(C1CC1)n1c(=O)c(-c2cc3ccccc3[nH]2)nc2ccccc21 (stereo not drawn),-,.,.,45,-,37,64
COc1cc(C(=S)N2CCOCC2)cc(OC)c1OS(=O)(=O)c1ccc(C)cc1,-,-,.,-,-,.,.
CC(C)CC(C(=O)OCC(=O)Nc1cccc(Cl)c1)N1C(=O)C2CC=CCC2C1=O (stereo not drawn),-,-,-,22,-,-,-
CCCn1nc(C(=O)NNC(=O)CCCOc2ccc(C)cc2)c2ccccc2c1=O,-,-,.,-,-,.,.
O=C1C=C(c2ccc(C(=O)O)cc2)C[C@@H](c2ccc3c(c2)OCO3)C1,-,-,.,-,-,.,.
Cc1cc(C)c2c(=O)n(CC(=O)Nc3ccc(Cl)cc3)sc2n1,-,-,.,31,-,36,-
CC(C)c1ccc2[nH]c3nc(SCC(=O)N4CCOCC4)nnc3c2c1,-,-,-,-,-,.,.
COc1nc(OC)nc(Oc2ccc(Cl)cc2[N+](=O)[O-])n1,-,-,-,-,-,.,.
